Assay: Cytotoxicity against human A549 cells measured after 48 hrs by MTT assay
Type: functional, cell-based
Conditions: A549, 48 h
In short: (§1)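 MTT growth assay; cells seeded at 5×10³/well in RPMI1640 with 10% heat-inactivated FBS, attached 4–6 h, then exposed to five concentrations (0.01–100 μM, compounds dissolved in saline) for 48 h at 37 °C, 5% CO₂. MTT added for 4 h, formazan dissolved in DMSO, absorbance read at 490 nm. IC50 taken from log plot of percent of control versus concentration; means ± SD of triplicate experiments.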

Compound | IC50
COc1cc([C@@H]2c3cc4c(cc3[C@@H](NC(=O)CCN3C(=O)C5C6CCC(O6)C5C3=O)[C@H]3COC(=O)[C@H]23)OCO4)cc(OC)c1O (stereo partly specified) | 6.21 µM
COc1cc([C@@H]2c3cc4c(cc3[C@@H](NC(=O)[C@H](c3ccccc3)N3C(=O)C5C6CCC(O6)C5C3=O)[C@H]3COC(=O)[C@H]23)OCO4)cc(OC)c1O (stereo partly specified) | 7.03 µM
COc1cc([C@@H]2c3cc4c(cc3[C@@H](NC(=O)CN3C(=O)C5C6CCC(O6)C5C3=O)[C@H]3COC(=O)[C@H]23)OCO4)cc(OC)c1O (stereo partly specified) | 5.47 µM

Assay: Cytotoxicity against human HepG2 cells measured after 48 hrs by MTT assay
Type: functional, cell-based
Conditions: HepG2, 48 h
In short: as §1

Compound | IC50
COc1cc([C@@H]2c3cc4c(cc3[C@@H](NC(=O)CCN3C(=O)C5C6CCC(O6)C5C3=O)[C@H]3COC(=O)[C@H]23)OCO4)cc(OC)c1O (stereo partly specified) | 8.42 µM
COc1cc([C@@H]2c3cc4c(cc3[C@@H](NC(=O)[C@H](c3ccccc3)N3C(=O)C5C6CCC(O6)C5C3=O)[C@H]3COC(=O)[C@H]23)OCO4)cc(OC)c1O (stereo partly specified) | 1.98 µM
COc1cc([C@@H]2c3cc4c(cc3[C@@H](NC(=O)CN3C(=O)C5C6CCC(O6)C5C3=O)[C@H]3COC(=O)[C@H]23)OCO4)cc(OC)c1O (stereo partly specified) | 0.14 µM

Assay: Cytotoxicity against human HeLa cells measured after 48 hrs by MTT assay
Type: functional, cell-based
Conditions: not given
In short: as §1

Compound | IC50
COc1cc([C@@H]2c3cc4c(cc3[C@@H](NC(=O)CCN3C(=O)C5C6CCC(O6)C5C3=O)[C@H]3COC(=O)[C@H]23)OCO4)cc(OC)c1O (stereo partly specified) | 10.8 µM
COc1cc([C@@H]2c3cc4c(cc3[C@@H](NC(=O)[C@H](c3ccccc3)N3C(=O)C5C6CCC(O6)C5C3=O)[C@H]3COC(=O)[C@H]23)OCO4)cc(OC)c1O (stereo partly specified) | 28.5 µM
COc1cc([C@@H]2c3cc4c(cc3[C@@H](NC(=O)CN3C(=O)C5C6CCC(O6)C5C3=O)[C@H]3COC(=O)[C@H]23)OCO4)cc(OC)c1O (stereo partly specified) | 1.65 µM

Assay: Cytotoxicity against human HCT8 cells measured after 48 hrs by MTT assay
Type: functional, cell-based
Conditions: HCT-8, 48 h
In short: as §1

Compound | IC50
COc1cc([C@@H]2c3cc4c(cc3[C@@H](NC(=O)CCN3C(=O)C5C6CCC(O6)C5C3=O)[C@H]3COC(=O)[C@H]23)OCO4)cc(OC)c1O (stereo partly specified) | 17.2 µM
COc1cc([C@@H]2c3cc4c(cc3[C@@H](NC(=O)[C@H](c3ccccc3)N3C(=O)C5C6CCC(O6)C5C3=O)[C@H]3COC(=O)[C@H]23)OCO4)cc(OC)c1O (stereo partly specified) | 15.3 µM
COc1cc([C@@H]2c3cc4c(cc3[C@@H](NC(=O)CN3C(=O)C5C6CCC(O6)C5C3=O)[C@H]3COC(=O)[C@H]23)OCO4)cc(OC)c1O (stereo partly specified) | 17.1 µM

Assay: Cytotoxicity against human WI38 cells measured after 48 hrs by MTT assay
Type: toxicity, cell-based, WI-38
Conditions: not given
In short: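 MTT growth inhibition in WI-38 lung fibroblasts. Cells seeded at 5×10³/well in RPMI1640 with 10% heat-inactivated FBS, attached 4–6 h, then exposed 48 h at 37 °C, 5% CO₂ to five concentrations (0.01–100 μM, saline-dissolved). MTT 4 h, DMSO solubilisation, A490. IC50 from log plot of percent control vs concentration; triplicate, mean ± SD.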

Compound | IC50 at 48 h
COc1cc([C@@H]2c3cc4c(cc3[C@@H](NC(=O)CCN3C(=O)C5C6CCC(O6)C5C3=O)[C@H]3COC(=O)[C@H]23)OCO4)cc(OC)c1O (stereo partly specified) | > 100 µM
COc1cc([C@@H]2c3cc4c(cc3[C@@H](NC(=O)[C@H](c3ccccc3)N3C(=O)C5C6CCC(O6)C5C3=O)[C@H]3COC(=O)[C@H]23)OCO4)cc(OC)c1O (stereo partly specified) | 26.7 µM
COc1cc([C@@H]2c3cc4c(cc3[C@@H](NC(=O)CN3C(=O)C5C6CCC(O6)C5C3=O)[C@H]3COC(=O)[C@H]23)OCO4)cc(OC)c1O (stereo partly specified) | 33.5 µM

Assay: Octanol-water partition coefficient, log P of the compound
Type: physicochemical
Conditions: read-out: logP
In short: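 Partition coefficient P = compound concentration in 1-octanol / compound concentration in water.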

Compound | logP
COc1cc([C@@H]2c3cc4c(cc3[C@@H](NC(=O)CCN3C(=O)C5C6CCC(O6)C5C3=O)[C@H]3COC(=O)[C@H]23)OCO4)cc(OC)c1O (stereo partly specified) | 0.41
COc1cc([C@@H]2c3cc4c(cc3[C@@H](NC(=O)[C@H](c3ccccc3)N3C(=O)C5C6CCC(O6)C5C3=O)[C@H]3COC(=O)[C@H]23)OCO4)cc(OC)c1O (stereo partly specified) | 1.99
COc1cc([C@@H]2c3cc4c(cc3[C@@H](NC(=O)CN3C(=O)C5C6CCC(O6)C5C3=O)[C@H]3COC(=O)[C@H]23)OCO4)cc(OC)c1O (stereo partly specified) | 0.13

Assay: Inhibition of human RBC PP2A assessed as reduction in free phosphate ion release using Lys-Arg-pThr-Ile-Arg as substrate preincubated for 10 mins followed by substrate addition measured after 60 mins by malachite green method
Conditions: not given
In short: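 Purified PP2A (0.6 mU/well) preincubated with inhibitor 10 min at 37 °C. Reaction started with 200 μM Lys-Arg-pThr-Ile-Arg in 50 mM Tris-HCl pH 7.0, 100 μM CaCl₂; 60 min at room temperature. Released phosphate read by malachite green at 650 nm after 10 min; enzyme-plus-buffer blanks. IC50 from dose–response; mean of three independent experiments in duplicate.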

Compound | IC50
COc1cc([C@@H]2c3cc4c(cc3[C@@H](NC(=O)CCN3C(=O)C5C6CCC(O6)C5C3=O)[C@H]3COC(=O)[C@H]23)OCO4)cc(OC)c1O (stereo partly specified) | 9.52 µM
COc1cc([C@@H]2c3cc4c(cc3[C@@H](NC(=O)[C@H](c3ccccc3)N3C(=O)C5C6CCC(O6)C5C3=O)[C@H]3COC(=O)[C@H]23)OCO4)cc(OC)c1O (stereo partly specified) | > 100 µM
COc1cc([C@@H]2c3cc4c(cc3[C@@H](NC(=O)CN3C(=O)C5C6CCC(O6)C5C3=O)[C@H]3COC(=O)[C@H]23)OCO4)cc(OC)c1O (stereo partly specified) | 0.68 µM
